# MLLE-PAM2 inh = inhibitors of PABP1 MLLE–PAM2 peptide binding, primary screen, biochemical, fluorescence polarization, FITC-PAM2, GST-MLLE; AID 588489, 2011; 0.36% of 360,000 active; inhibition, % at 20 µM; Polyadenylate-binding protein 1 (Homo sapiens), P11940; in the data active means inhibition above about 35%, passing the limit was not always enough;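 further: plate controls were DMSO wells with GST-MLLE for no effect and wells lacking GST-MLLE protein for full effect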
# eIF4H FP inh = human eIF4H binding inhibitors, primary screen, translation initiation inhibitor project, biochemical, uHTS, fluorescence polarization; eIF4H fluorescence polarization binding assay; inhibition, % at 35 µM; 0.94% of 290,000 active; AID 2012, 2009; Eukaryotic translation initiation factor 4H (Homo sapiens), Q15056;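 further: calls also rest on retests at 20 µM and on dose response follow-up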
# core dimer inh = inhibitors of HCV core protein dimerization, primary screen, biochemical, TR-FRET, high-throughput. TR-FRET GST/Flag-core106 dimerization, 1536-well. inhibition, % at 5 µM. 0.33% of 300,000 active. AID 1899, 2009;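 active means inhibition above the mean of all tested compounds plus 3 SD, set per screening campaign, cut at about 45% in these data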
#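 test system = GST/Flag-tagged HCV core106 proteins | probe or stimulus = Eu donor and XL665 acceptor anti-tag antibodies | times = compound-protein-antibody incubation 4 h at 22.5 °C | signal = TR-FRET, excitation 340 nm, emission 617 and 671 nm | measure = percent inhibition of core106 dimerization signal | controls = wells lacking GST-core106 and wells with excess unlabelled core106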
# PABP polyA inh = PABP poly(A) RNA binding inhibitors, primary screen, biochemical, fluorescence polarization, uHTS; Polyadenylate-binding protein 1 (Homo sapiens), P11940; 1% of 290,000 active; calls only at 35 µM;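 further: calls also rest on retests at 20 µM and on dose response follow-up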
# SUMO HTRF inh = inhibitors of in vitro SUMOylation cascade, primary screen, biochemical, HTRF, uHTS; 0.36% of 290,000 active; HTRF SUMOylation assay, SAE1/SAE2 + UBC9; inhibition, % at 35 µM; SUMO-conjugating enzyme UBC9 (Homo sapiens), P63279; in the data active means inhibition above about 50%, passing the limit was not always enough; inconclusive means no clear call, values can overlap the other calls
# Target sequence (P63279 whole entry, looked up): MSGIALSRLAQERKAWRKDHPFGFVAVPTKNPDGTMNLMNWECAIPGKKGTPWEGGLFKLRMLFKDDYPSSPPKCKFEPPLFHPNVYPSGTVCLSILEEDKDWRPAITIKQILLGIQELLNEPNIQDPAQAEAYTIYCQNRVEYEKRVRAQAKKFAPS
# eIF4E 4G PPI = eIF4E–eIF4G protein interaction inhibitors, primary screen, biochemical, uHTS, TR-FRET, eIF4GI fragment | TR-FRET eIF4E-eIF4GI(517-606) binding, 2 h | inhibition, % at 21.7 µM | 0.37% of 220,000 active;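 active means inhibition above about 30%, limit read from the data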;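 further: 0% = full FRET control wells and 100% = background wells lacking eIF4GI fragment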
# The depositor's hits bear a star; i = inactive; ? = inconclusive; · = no result shown; + = active, no number; [ ] = dose if it differs, or a comment. Hits are enriched below; roughly 1.8% of the tested compounds scored in any of these assays. Unless noted, how the calls were made is not given here.
SMILES,MLLE-PAM2 inh,eIF4H FP inh,core dimer inh,PABP polyA inh,SUMO HTRF inh,eIF4E 4G PPI
N#Cc1c(N)n(-c2ccc(C(=O)O)cc2)c2nc3ccccc3nc12,-43,80*,7,i,50,-6
Fc1ccc(C[n+]2csc3ccccc32)cc1,42*,-12,-7,i,11,3
CCN(CC)C(=O)CC(c1cc(OC)c(OC)c(OC)c1)c1c(OC)cc(OC)c2c(-c3ccccc3)cc(=O)oc12 (stereo not drawn),-3,103*,26,+,-9,34*
C/C(=N/NC(=O)CNc1ccc(C)cc1)c1ccc(Cl)cc1,-2,-12,10,i,12,4
O=C(O)c1cc(-c2ccco2)nc2cc3ccccc3cc12,-3,100*,3,+,26,0
COC(C[C@H]1O[C@H]1[C@H](O)COCc1ccccc1)OC,-8,-2,·,i,8,-1
CC1(C)C(/C=C/C=C/C=C/C=C2\N(CCCCS(=O)(=O)O)c3ccc4ccccc4c3C2(C)C)=[N+](CCCCS(=O)(=O)[O-])c2ccc3ccccc3c21,-75,·,69*,·,·,·
CN1CCN(CCCNC(=O)c2ccc(/C=C3\Sc4ccccc4N(Cc4ccc(F)cc4)C3=O)cc2)CC1,6,4,·,i,15,35*
COc1cccc(NC(=O)COc2ccccc2)c1,4,2,-8,i,20,·
CC(C)NS(=O)(=O)c1ccc(NC(=S)NC(=O)c2ccc(-c3ccccc3)cc2)cc1,41*,0,6,i,21,-11
O=C(Cc1ccc(F)cc1)c1ccc(O)cc1O,21,75*,1,+,-7,0
Cc1cccc(N2CCN(C(=O)Cc3cn(C)c4ccccc34)CC2)c1C,19,112*,21,+,8,-3
CCOCC(=O)Nc1c(C(=O)Nc2ccc3c(c2)OCCO3)oc2ccccc12,-4,-5,5,i,18,-3
Cc1ccc(C(=O)N2CCCCC2C(=O)O)cc1S(=O)(=O)N1CCCCC1 (stereo not drawn),5,·,·,·,·,·
CC(C)CN1CCNC(=O)C1CC(=O)NCCCN1CCCc2ccccc21 (stereo not drawn),11,16,2,+,9,7
CCOC(=O)C1CCC(CNCc2ccc(Cl)cc2)CC1 (stereo not drawn),12,-7,3,i,-2,2
C[C@]12CCC3C(CC=C4C[C@@H](O)CC[C@@]43C)C1CCC2[C@]1(C)CCC(=O)O1 (stereo partly drawn),1,2,-9,i,4,-3
COCCn1c(C)cc(C(=O)CSc2ccc3ccccc3n2)c1C,11,62*,6,+,14,4
N=c1c(C(=O)NCCc2ccccc2)cc2c(=O)n3ccccc3nc2n1Cc1ccco1,0,93*,25,i,32,·
O=C(NC1CCCCC1)C(Cc1ccccc1)NS(=O)(=O)c1cccs1 (stereo not drawn),-6,6,-6,i,1,0
COc1cc(C2c3sc(=O)[nH]c3SC3C(=O)N(c4ccc(Br)cc4)C(=O)C32)ccc1O (stereo not drawn),47*,1,2,i,9,-2
Oc1ccc(Cl)cc1C=Nc1ccc2c3c(cccc13)CC2,-20,99,-29,i,57*,4
CC(=O)Nc1nnc(SCC(=O)NCCOc2ccccc2)s1,-115,+,-2,+,3,-4
Cc1cc(=O)oc2c(CN3CCC(C)CC3)c(O)c(Cl)cc12,51*,?,7,?,34,-5
Cc1ccc(Cc2c(C)nc3nc(SCC(=O)NCCCN4CCCCCC4)nn3c2C)cc1,·,44,94*,i,8,·
SMILES,MLLE-PAM2 inh,eIF4H FP inh,core dimer inh,PABP polyA inh,SUMO HTRF inh,eIF4E 4G PPI
CCN(CC)c1ccc(N=Cc2c(C)[nH]c3ccccc23)cc1,-15,9,-15,i,-27,32*[fluorescence artefact?]
O=C1OC(c2cccs2)=N/C1=C\c1ccc(-c2ccccc2Cl)o1,-98,-12,·,i,8,0
CN1/C(=N\O)c2cccc3cccc1c23,22,7,-36,i,36,30
Cc1[nH]c2ccccc2c1CCNC(=O)c1ccc2c(c1[N+](=O)[O-])C(=O)c1ccccc1C2=O,-17,4,39,i,21,9
CC(OC(=O)c1ccccc1C(=O)N(C)C1CCCCC1)C(=O)NC1(C#N)CCCCC1 (stereo not drawn),-3,·,·,·,·,·
CCOC(=O)CN1C(=O)N[C@@H](c2cccc(F)c2)C(C(=O)OC)=C1C,-1,·,-16,·,·,·
COc1ccc(NC(=O)c2c3c(nc4ccccc24)CCC3)cc1S(=O)(=O)N1CCOCC1,-15,99,78*,+,39,19
Cn1c(=O)oc2cc(S(=O)(=O)N3CCC4(CC3)OCCO4)ccc21,-8,95*,-2,+,21,-2
O=C(COC(=O)C1CC2C=CC1C2)Nc1ccc([N+](=O)[O-])cc1 (stereo not drawn),6,·,·,·,·,·
Cn1c(C(=O)N2CCN(C(=O)c3ccco3)CC2)cc2c(=O)n3ccccc3nc21,7,14,2,i,58*,-14
CCCN(CCC)CCCNC(=O)C(NS(=O)(=O)c1ccc2c(c1)CCC(=O)N2)c1ccccc1 (stereo not drawn),-8,8,-4,i,9,1
Cc1c(Cl)cccc1NC(=O)CNC(=O)C1CCN(C(=O)Nc2ccccc2)CC1,3,·,·,·,·,·
COCCn1c(C)cc(C(=O)COc2ccc(C)nc2[N+](=O)[O-])c1C,-15,115*,-4,i,22,2
C[C@H]1CN([C@@H](C)CO)C(=O)CCCn2nncc2CO[C@H]1CN(C)C(=O)Nc1ccc2c(c1)OCO2,5,·,·,·,·,·
CC(C)C(=O)NC(=S)Nc1ccc(S(=O)(=O)N2CCN(C)CC2)cc1,23,8,-10,i,2,14
CCS(=O)(=O)c1ccc2oc(Nc3ccc(C(C)C)cc3)nc2c1,36,-3,4,i,9,44*
COc1ccccc1OCC(=O)NCc1cccs1,13,-4,0,i,2,4
COc1ccc(CCC(=O)NCC(c2ccco2)N2CCc3ccccc32)cc1 (stereo not drawn),2,·,-1,·,·,·
Cc1ccc(CCNC(=O)Cn2ncc3c([nH]c4ccccc43)c2=O)cc1,-6,-8,-16,i,37,·
O=C(O)Cc1ccc(NC(=O)c2ccc3c(c2)C(=O)N(Cc2ccco2)C3=O)cc1,18,100*,-14,+,-1,·
O=C(CSc1ccc2c(c1)OCCO2)NCCc1ccc(Cl)cc1Cl,40*,-12,8,i,-8,-10
CCN(CC)CCNS(=O)(=O)c1ccc2c3c(cccc13)C(=O)N2,4,2,7,i,58*,·
Cc1ccc(C2NC(=S)NC3=C2C(=O)CCC3)cc1 (stereo not drawn),-37,0,1,i,8,0
